Test results as given in article PMC8313742 (Molecular Metabolism, 2021).
Blank lines part the entries; values can stand above or below the substance they belong to.

Key:
HFD Sprague Dawley rats = assay: Chronic 4-week study in high-fat diet-fed Sprague Dawley rats; format: in vivo, rat; settings: for tAUC, BW / tAUC, FI / Epididymal AT / Inguinal AT / Perirenal AT: 4 weeks, n = 6, mean ± SEM; for Epididymal AT / Inguinal AT / Perirenal AT: study end
Outline: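 Male Sprague Dawley rats fed 60 kcal% fat diet from 5–6 weeks old for 20 weeks were randomized by body weight (n = 6). Dosing was s.c. saline or test compound q.3.d. for 4 weeks. Body weight and food intake were taken daily, and tAUC calculated. Terminal OGTT (2 g/kg, 4 mL/kg p.o.) was run after 14-h fast, 24 h post-dose, with glucose iAUC. Epididymal, perirenal and inguinal fat were weighed.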

[1] = tested on: obese male Sprague Dawley rats (HFD); assay: Acute food intake and body weight after single s.c. injection; format: in vivo, rat; settings: HFD SD rats; for body weight change after single injection: single s.c. 3 nmol/kg, 96-hour profile, n = 4
Outline: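 Male Sprague Dawley rats on 60 kcal% fat diet from 5–6 weeks of age were used when obese (>500 g). They were allocated by body weight and given a single s.c. injection at time 0. Food intake and body weight were recorded daily for 96–144 h. tAUC (0–96 h) was calculated. n = 4–10 per group. One-way ANOVA with Tukey versus vehicle; mean ± SEM.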

AMY3R cell line = format: binding, human; settings: competition with […] 125I-sCT, AMY3R cells, triplicates
[2] = tested on: Zucker diabetic fatty (fa/fa; ZDF) rats; assay: 8-week intervention study in ZDF rats; format: in vivo, rat; settings: for tAUC, BW / tAUC, FI / Epididymal AT / Inguinal AT / Perirenal AT: n = 10, mean ± SEM; for Epididymal AT / Inguinal AT / Perirenal AT: study end; for HbA1c levels compared to vehicle / OGTT blood glucose iAUC compared to vehicle: KBP-066 […] q.d.; for HbA1c levels compared to vehicle: KBP-066A 1.5 and 3 nmol/kg q.3.d.; for vehicle-corrected reduction in HbA1c at the end of the study: dose not given; for OGTT blood glucose iAUC compared to vehicle: OGTT 1 g/kg after seven weeks, KBP-066A 0.75 and 3 nmol/kg q.3.d.
[3] = tested on: obese male Sprague Dawley rats (HFD); assay: Acute gastric emptying rate; format: in vivo, rat; settings: plasma acetaminophen, n = 8
Outline: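 Obese HFD-fed male Sprague Dawley rats were fasted overnight, then given s.c. test compound plus oral glucose bolus and acetaminophen at time 0. Tail-vein EDTA blood was taken at 0, 30, 60, 120 and 240 min. Plasma acetaminophen by ELISA served as gastric emptying estimate, expressed as % of vehicle. n = 8. One-way ANOVA/Tukey at 60 and 240 min; Kruskal–Wallis/Dunn at 30 and 120 min.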

[4] = biological target: T1, Amylin 3 receptor (AMY3R; CHO K1 CALCR RAMP3) (Homo sapiens, UniProt O60896+P30988); assay: PathHunter β-arrestin recruitment reporter assay, amylin receptor; format: cell-based; settings: 10% FBS (Table S1)
T1 sequence (P30988 25-474): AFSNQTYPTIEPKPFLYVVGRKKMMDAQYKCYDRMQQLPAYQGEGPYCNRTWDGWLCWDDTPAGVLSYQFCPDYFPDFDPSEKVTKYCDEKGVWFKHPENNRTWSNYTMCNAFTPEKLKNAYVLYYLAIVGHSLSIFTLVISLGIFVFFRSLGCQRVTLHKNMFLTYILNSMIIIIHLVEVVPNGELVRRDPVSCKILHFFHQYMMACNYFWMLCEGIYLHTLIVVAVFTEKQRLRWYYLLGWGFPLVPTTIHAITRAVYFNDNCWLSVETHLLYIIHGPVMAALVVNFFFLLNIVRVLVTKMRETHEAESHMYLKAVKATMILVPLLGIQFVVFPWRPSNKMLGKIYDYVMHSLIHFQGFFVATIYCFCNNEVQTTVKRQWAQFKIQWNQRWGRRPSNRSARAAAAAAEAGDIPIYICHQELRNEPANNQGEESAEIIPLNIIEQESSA
T1 sequence (O60896 24-148 partner): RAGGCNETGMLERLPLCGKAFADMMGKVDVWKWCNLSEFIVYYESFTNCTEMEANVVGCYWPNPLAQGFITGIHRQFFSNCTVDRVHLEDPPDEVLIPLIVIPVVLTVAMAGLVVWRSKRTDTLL

[5] = single s.c. 36 nmol/kg, n = 6-10
[6] = 0.75 nmol/kg s.c. q.3.d., 8 weeks

change of IC50 in 2% HSA compared to 0.01% HSA (AMY3R cell line): 100 fold
Substance: Ac-CSNLSTCXLGKLSQDLHRLQTYPKTDVGANAP-NH2 [KBP-066A]
tAUC, BW (HFD Sprague Dawley rats; 1 nmol/kg s.c. q.3.d.): 2584 ± 7∗∗∗ g∗days^−1
tAUC, FI (HFD Sprague Dawley rats; 1 nmol/kg s.c. q.3.d.): 617 ± 10∗∗∗ g∗days^−1
Epididymal AT (HFD Sprague Dawley rats; 1 nmol/kg s.c. q.3.d.): 4.4 ± 1.0 g
Inguinal AT (HFD Sprague Dawley rats; 1 nmol/kg s.c. q.3.d.): 2.8 ± 0.3 g
Perirenal AT (HFD Sprague Dawley rats; 1 nmol/kg s.c. q.3.d.): 3.5 ± 0.9 g
tAUC, BW (HFD Sprague Dawley rats; 2 nmol/kg s.c. q.3.d.): 2452 ± 6∗∗∗¤ g∗days^−1
tAUC, FI (HFD Sprague Dawley rats; 2 nmol/kg s.c. q.3.d.): 518 ± 6∗∗∗¤¤¤ g∗days^−1
Epididymal AT (HFD Sprague Dawley rats; 2 nmol/kg s.c. q.3.d.): 3.9 ± 1.1 g
Inguinal AT (HFD Sprague Dawley rats; 2 nmol/kg s.c. q.3.d.): 1.9 ± 0.5 g
Perirenal AT (HFD Sprague Dawley rats; 2 nmol/kg s.c. q.3.d.): 2.7 ± 0.7∗∗ g
tAUC, BW (HFD Sprague Dawley rats; 4 nmol/kg s.c. q.3.d.): 2458 ± 8∗∗∗ g∗days^−1
tAUC, FI (HFD Sprague Dawley rats; 4 nmol/kg s.c. q.3.d.): 532 ± 10∗∗∗¤¤ g∗days^−1
Epididymal AT (HFD Sprague Dawley rats; 4 nmol/kg s.c. q.3.d.): 4.2 ± 1.2 g
Inguinal AT (HFD Sprague Dawley rats; 4 nmol/kg s.c. q.3.d.): 2.9 ± 1.4 g
Perirenal AT (HFD Sprague Dawley rats; 4 nmol/kg s.c. q.3.d.): 2.8 ± 1.0∗∗ g
OGTT glucose iAUC compared to vehicle (HFD Sprague Dawley rats; OGTT after four weeks, KBP-066A 1, 2, 4 nmol/kg q.3.d.): not statistically significant compared to vehicle
effect on food intake and body weight ([1]; single s.c. 0.5 nmol/kg (lowest dose), n = 6-10): only had a minor effect on both parameters
body weight change after single injection [1]: still markedly reduced even 96 h post-injection
duration of effect on body weight [1, 5]: 144 h
duration of effect on food intake [1, 5]: 120 h
effect on fasting blood glucose levels ([2]; 0.75 nmol/kg q.3.d. (lowest dose), 8 weeks): minor
tAUC, BW [2, 6]: 6180 ± 67 g∗days^−1
tAUC, FI [2, 6]: 3815 ± 135∗∗¤ g∗days^−1
Epididymal AT [2, 6]: 3.7 ± 0.1 g
Inguinal AT [2, 6]: 4.8 ± 0.4 g
Perirenal AT [2, 6]: 6.0 ± 0.3 g
fasting blood glucose levels (tAUC) compared to KBP-066 q.d. ([2]; 3 nmol/kg q.3.d. (highest dose), 8 weeks): significantly improved
tAUC, BW ([2]; 3 nmol/kg s.c. q.3.d., 8 weeks): 6409 ± 122 g∗days^−1
tAUC, FI ([2]; 3 nmol/kg s.c. q.3.d., 8 weeks): 2898 ± 61∗∗∗ g∗days^−1
Epididymal AT ([2]; 3 nmol/kg s.c. q.3.d., 8 weeks): 4.7 ± 0.2 g
Inguinal AT ([2]; 3 nmol/kg s.c. q.3.d., 8 weeks): 6.3 ± 0.7 g
Perirenal AT ([2]; 3 nmol/kg s.c. q.3.d., 8 weeks): 6.7 ± 0.4 g
plasma insulin (tAUC) compared to KBP-066 q.d. ([2]; 8 weeks, 3 nmol/kg q.3.d.): significantly preserved plasma insulin at higher levels
HbA1c levels compared to vehicle ([2]; 8 weeks): significantly improved
vehicle-corrected reduction in HbA1c at the end of the study ([2]; 8 weeks): 46%
OGTT blood glucose iAUC compared to vehicle [2]: significantly reduced

fold lower EC50 than KBP-066A for the AMYR [4]: eight-fold
Substance: Ac-CSNLSTCXLGRLSQDLHRLQTYPKTDVGANAP-NH2 [KBP-066]
gastric emptying rate at 30 min ([3]; […] s.c., overnight fasted rats): reduced the gastric emptying rate
gastric emptying rate at 60 and 120 min ([3]; both doses 0.75 and […] s.c.): significantly did so
body weight change after single injection [1]: completely returned to the baseline after 72 h
change of IC50 in 2% HSA compared to 0.01% HSA (AMY3R cell line): not affected by the difference in HSA concentration
HbA1c levels compared to vehicle ([2]; 8 weeks): significantly improved
vehicle-corrected reduction in HbA1c at the end of the study ([2]; 8 weeks): 31%
OGTT blood glucose iAUC compared to vehicle [2]: significantly reduced
